The target of assay [1] is Serotonin 2 (5-HT2) receptor (Rattus norvegicus, UniProt P30994+P08909+P14842). Put plainly: Displacement of [3H]ketanserin from 5-hydroxytryptamine 2 receptor. The assay is classed as protein assay. On the technique in general: Loss of bound radioactivity is the signal in a displacement assay; it reports binding, not function.
Assay [2] addresses T1, 5-hydroxytryptamine receptor 1A (Rattus norvegicus, UniProt P19327).
T1 sequence (P19327 whole entry): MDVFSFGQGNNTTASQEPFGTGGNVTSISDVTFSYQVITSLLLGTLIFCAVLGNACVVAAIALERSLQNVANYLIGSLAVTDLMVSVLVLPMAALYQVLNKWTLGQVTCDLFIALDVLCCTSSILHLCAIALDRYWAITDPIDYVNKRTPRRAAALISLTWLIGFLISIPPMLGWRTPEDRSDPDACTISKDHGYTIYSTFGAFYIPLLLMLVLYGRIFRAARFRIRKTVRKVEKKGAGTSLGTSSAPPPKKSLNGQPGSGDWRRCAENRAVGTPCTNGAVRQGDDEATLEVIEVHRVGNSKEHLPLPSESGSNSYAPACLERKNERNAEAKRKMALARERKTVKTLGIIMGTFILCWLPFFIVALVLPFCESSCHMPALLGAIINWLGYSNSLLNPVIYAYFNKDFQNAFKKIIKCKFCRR
In words: Binding affinity for 5-hydroxytryptamine 1A receptor with [3H]5-HT. Summed up:
(§1)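 [3H]5-HT binding to 5-HT1 sites. The 5-HT1A component was distinguished by masking 5-HT1A sites with 1 µM S-spiroxatrine. Values are geometric means.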

Assay [3] has as its target 5-hydroxytryptamine receptor 1B (Rattus norvegicus, UniProt P28564). Put plainly: Inhibition of [3H]5-HT binding to 5-hydroxytryptamine 1B receptor. Summed up: as §1

Our source for the Ki values is ChEMBL document CHEMBL1127483, “Synthesis and structure activity relationships of cis- and trans-2,3,4,4a,9,9a-hexahydro-1H-indeno[2,1-c]pyridines for 5-HT receptor subtypes” (J Med Chem, 1994).

The Ki is a dissociation constant, usually derived from enzyme kinetics or from competition with a known ligand.

Chain of 5-hydroxytryptamine receptor 1B (P28564 whole entry): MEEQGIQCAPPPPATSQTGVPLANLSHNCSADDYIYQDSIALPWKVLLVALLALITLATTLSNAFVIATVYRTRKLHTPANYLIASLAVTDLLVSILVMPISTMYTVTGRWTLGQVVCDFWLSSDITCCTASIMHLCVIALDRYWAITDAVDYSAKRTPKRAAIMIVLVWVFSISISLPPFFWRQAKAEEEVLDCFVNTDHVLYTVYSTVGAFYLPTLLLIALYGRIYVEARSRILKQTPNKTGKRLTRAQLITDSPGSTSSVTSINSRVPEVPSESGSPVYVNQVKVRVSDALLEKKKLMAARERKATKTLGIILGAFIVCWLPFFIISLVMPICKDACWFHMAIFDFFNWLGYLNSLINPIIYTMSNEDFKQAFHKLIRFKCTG

As for `COc1cccc2c1C1CCN(CCNC(=O)c3ccc(F)cc3)CC1C2` (stereo not given), the inhibition constant Ki was 28.9 nM in assay [1], 0.588 nM in assay [2] and 888 nM in assay [3].
For `COc1cccc2c1[C@@H]1CCN(CCCCN3C(=O)CC4(CCCC4)CC3=O)C[C@@H]1C2` the same measures were 35.9 nM, 54.5 nM and 13600 nM.
For `CCCN1CC[C@H]2c3c(cccc3OC)C[C@H]2C1`, the Ki in assay [1] stood at 965 nM; in assay [3], 48500 nM.
Turning to `COc1cccc2c1[C@@H]1CCN(CCCN3C(=O)CC4(CCCC4)CC3=O)C[C@H]1C2`, the Ki in assay [1] was found to be 15.9 nM; in assay [2], 51.2 nM; in assay [3], 7360 nM.
For `COc1cccc2c1C1CCN(CCCCN3C(=O)C4C5C=CC(C6C=CC65)C4C3=O)CC1C2.Cl` (trans isomer) the same measures were 2.58 nM, 3.6 nM and 1310 nM.
For `COc1cccc2c1[C@@H]1CCN(CCCN3C(=O)CC4(CCCC4)CC3=O)C[C@@H]1C2` the same measures were 17.4 nM, 692 nM and 96400 nM.
For `CCCN1CC[C@H]2c3c(cccc3OC)C[C@@H]2C1` the same measures were 688 nM, 76.2 nM and 5010 nM.
For the compound `CCCN(CCC)C1CCc2cccc(O)c2C1` (stereo not given) [8-OH-DPAT], the Ki in assay [1] is on record as more than 10000 nM.
In the case of `COc1cccc2c1C1CCN(CCCN3C(=O)c4ccccc4S3(=O)=O)CC1C2` (stereo not given), the values for the Ki in assay [1], in assay [2] and in assay [3] were 3 nM, 0.891 nM and 845 nM, respectively.
For `COc1cccc2c1C1CCN(CCCCN3C(=O)c4ccccc4S3(=O)=O)CC1C2` (stereo not given), the inhibition constant Ki in assay [1] is 33.4 nM; in assay [2], 1.98 nM; in assay [3] it was 325 nM.
Turning to `COc1cccc2c1[C@@H]1CCN(CCCCN3C(=O)CC4(CCCC4)CC3=O)C[C@H]1C2`, the Ki in assay [1] was 9.3 nM; in assay [2], 1.65 nM; in assay [3] it was 800 nM.
